According to ChEMBL document CHEMBL2086265, “Design of inhibitors of Helicobacter pylori glutamate racemase as selective antibacterial agents: incorporation of imidazoles onto a core pyrazolopyrimidinedione scaffold to improve bioavailabilty” (Bioorg Med Chem Lett, 2012):
pIC50: −log10 of the molar value. ≈ marks a conversion by molar mass, not a printed value.

What was measured:
[1] = Intrinsic clearance in human liver microsomes at 2 uM assessed per mg of protein; type: ADME, Microsome; conditions: read-out: CLH
Glutamate racemase = target: T1, Glutamate racemase (Helicobacter pylori J99, UniProt Q9ZLT0); experiment: Inhibition of Helicobacter pylori J99 glutamate racemase
T1 sequence (Q9ZLT0 whole entry): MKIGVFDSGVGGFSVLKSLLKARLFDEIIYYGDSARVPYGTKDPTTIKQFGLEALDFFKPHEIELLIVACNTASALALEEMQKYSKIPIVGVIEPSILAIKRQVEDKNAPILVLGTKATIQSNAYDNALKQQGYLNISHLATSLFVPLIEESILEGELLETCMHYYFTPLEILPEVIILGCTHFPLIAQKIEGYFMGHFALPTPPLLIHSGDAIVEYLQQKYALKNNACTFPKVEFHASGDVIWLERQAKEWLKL
How it was run: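 The racemase was expressed from the murI gene of H. pylori J99 chromosomal DNA. IC50 was taken as the mean of duplicate determinations, using a method cited from earlier work.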

[2] = Intrinsic clearance in mouse liver microsomes at 2 uM assessed per mg of protein; type: ADME, Microsome; conditions: read-out: CLH
Helicobacter pylori [3] = experiment: Antibacterial activity against wild type Helicobacter pylori 055; type: functional
Helicobacter pylori [4] = experiment: Antibacterial activity against AcrAB-TolC efflux pump-dificient Helicobacter pylori; type: functional
Helicobacter pylori [5] = experiment: Ratio of MIC for wild type Helicobacter pylori 055 to MIC for AcrAB-TolC efflux pump-dificient Helicobacter pylori

| microsomal CLint at 2 µM [1] [µL/min/mg] | pIC50 (Glutamate racemase) | microsomal CLint at 2 µM [2] [µL/min/mg] | MIC (Helicobacter pylori [3]) [µg/mL] | MIC (Helicobacter pylori [4]) [µg/mL] | Compound | Ratio (Helicobacter pylori [5]) |
| --- | --- | --- | --- | --- | --- | --- |
| 19 | 7.41 | 53 | 3 (≈ 5.8 µM) | – | CC(=O)c1cc(-c2c3c(=O)n(C)c(=O)n(CC4CC4)c3nn2Cc2ccnc3ccc(Cl)cc23)n(C)c1 | – |
| < 14 | 7.06 | 87 | 4 (≈ 7.98 µM) | 2 (≈ 3.99 µM) | Cn1cc(C#N)nc1-c1c2c(=O)n(C)c(=O)n(CC3CC3)c2nn1Cc1ccnc2ccc(Cl)cc12 | – |
| 59 | 7.22 | > 100 | 1 (≈ 2 µM) | 0.25 (≈ 0.499 µM) | Cc1cc(C#N)oc1-c1c2c(=O)n(C)c(=O)n(CC3CC3)c2nn1Cc1ccnc2ccc(Cl)cc12 | – |
| 94 | 7.07 | > 100 | 4 (≈ 7.97 µM) | – | CC(C)Cn1c(=O)n(C)c(=O)c2c(-c3cc(C#N)cn3C)n(Cc3ccnc4ccc(Cl)cc34)nc21 | – |
| 17 | 6.77 | > 100 | 4 (≈ 8.37 µM) | – | CC(C)Cn1c(=O)n(C)c(=O)c2c(-c3cncn3C)n(Cc3ccnc4ccc(Cl)cc34)nc21 | – |
| 38 | 6.66 | 63 | 2 (≈ 3.99 µM) | 2 (≈ 3.99 µM) | Cc1oc(C#N)cc1-c1c2c(=O)n(C)c(=O)n(CC3CC3)c2nn1Cc1ccnc2ccc(Cl)cc12 | <=2 |
| 20 | 6.66 | > 100 | 8 (≈ 16.8 µM) | – | Cc1c[nH]nc1-c1c2c(=O)n(C)c(=O)n(CC3CC3)c2nn1Cc1ccnc2ccc(Cl)cc12 | – |
| < 14 | 6.64 | 64 | 8 (≈ 16.8 µM) | – | Cn1cnnc1-c1c2c(=O)n(C)c(=O)n(CC3CC3)c2nn1Cc1ccnc2ccc(Cl)cc12 | – |
| > 100 | 6.59 | > 100 | 18 (≈ 37.7 µM) | – | CC(C)Cn1c(=O)n(C)c(=O)c2c(-c3cccn3C)n(Cc3ccnc4ccc(Cl)cc34)nc21 | – |
| 34 | 6.55 | > 100 | 8 (≈ 15.7 µM) | – | Cc1sc(N)nc1-c1c2c(=O)n(C)c(=O)n(CC3CC3)c2nn1Cc1ccnc2ccc(Cl)cc12 | – |
| < 14 | 6.13 | 61 | > 32 | – | Cc1nc(N)sc1-c1c2c(=O)n(C)c(=O)n(CC3CC3)c2nn1Cc1ccnc2ccc(Cl)cc12 | – |
| 32 | 6.09 | < 14 | 8 (≈ 16.8 µM) | 4 (≈ 8.39 µM) | Cn1ncnc1-c1c2c(=O)n(C)c(=O)n(CC3CC3)c2nn1Cc1ccnc2ccc(Cl)cc12 | – |
| 92 | 6.05 | > 100 | 32 (≈ 67.2 µM) | – | Cc1nc[nH]c1-c1c2c(=O)n(C)c(=O)n(CC3CC3)c2nn1Cc1ccnc2ccc(Cl)cc12 | – |
| > 100 | 7.27 | > 100 | 64 (≈ 121 µM) | 16 (≈ 30.2 µM) | Cn1cncc1-c1c2c(=O)n(CC#CCO)c(=O)n(CC3CC3)c2nn1Cc1ccnc2ccc(Cl)cc12 | – |
| 25 | 7.25 | 49 | 1 (≈ 1.99 µM) | 0.8 (≈ 1.59 µM) | C=CCn1c(=O)c2c(-c3cncn3C)n(Cc3ccnc4ccc(Cl)cc34)nc2n(CC2CC2)c1=O | <=2 |
| 47 | 7.20 | 44 | 8 (≈ 15.6 µM) | 2 (≈ 3.89 µM) | CC#CCn1c(=O)c2c(-c3cncn3C)n(Cc3ccnc4ccc(Cl)cc34)nc2n(CC2CC2)c1=O | – |
| < 14 | 7.16 | 44 | 2 (≈ 3.88 µM) | 0.9 (≈ 1.74 µM) | Cn1cncc1-c1c2c(=O)n(CC3CC3)c(=O)n(CC3CC3)c2nn1Cc1ccnc2ccc(Cl)cc12 | <=2 |
| < 14 | 7.14 | 15 | 4 (≈ 8.16 µM) | 1 (≈ 2.04 µM) | CCn1c(=O)c2c(-c3cncn3C)n(Cc3ccnc4ccc(Cl)cc34)nc2n(CC2CC2)c1=O | – |
| < 14 | 7.10 | 6 | 8 (≈ 15.9 µM) | 2 (≈ 3.98 µM) | Cn1cncc1-c1c2c(=O)n(C3CC3)c(=O)n(CC3CC3)c2nn1Cc1ccnc2ccc(Cl)cc12 | – |
| > 100 | 6.77 | > 100 | 64 (≈ 107 µM) | 16 (≈ 26.7 µM) | Cn1cncc1-c1c2c(=O)n(CC#CCN3CCOCC3)c(=O)n(CC3CC3)c2nn1Cc1ccnc2ccc(Cl)cc12 | – |

| microsomal CLint at 2 µM [1] [µL/min/mg] | pIC50 (Glutamate racemase) | microsomal CLint at 2 µM [2] [µL/min/mg] | MIC (Helicobacter pylori [3]) [µg/mL] | MIC (Helicobacter pylori [4]) [µg/mL] | Compound | Ratio (Helicobacter pylori [5]) |
| --- | --- | --- | --- | --- | --- | --- |
| 53 | 6.66 | 51 | 16 (≈ 31.7 µM) | 16 (≈ 31.7 µM) | CC(C)n1c(=O)c2c(-c3cncn3C)n(Cc3ccnc4ccc(Cl)cc34)nc2n(CC2CC2)c1=O | <=2 |
| 21 | 6.34 | 65 | 8 (≈ 15.6 µM) | 8 (≈ 15.6 µM) | C#CC(C)n1c(=O)c2c(-c3cncn3C)n(Cc3ccnc4ccc(Cl)cc34)nc2n(CC2CC2)c1=O (configuration not stated) | <=2 |
| > 100 | 7.89 | > 100 | 8 (≈ 13.2 µM) | 16 (≈ 26.4 µM) | Cn1cc(C#N)cc1-c1c2c(=O)n(CC#CCn3cncn3)c(=O)n(CC3CC3)c2nn1Cc1ccnc2ccc(Cl)cc12 | – |
| < 14 | 7.55 | 16 | 0.75 (≈ 1.43 µM) | 0.3 (≈ 0.573 µM) | C#CCn1c(=O)c2c(-c3cc(C#N)cn3C)n(Cc3ccnc4ccc(Cl)cc34)nc2n(CC2CC2)c1=O | <=2 |
| > 100 | 7.29 | > 100 | 16 (≈ 25.7 µM) | 4 (≈ 6.42 µM) | Cn1cc(C#N)cc1-c1c2c(=O)n(CC#CCN3CCOCC3)c(=O)n(CC3CC3)c2nn1Cc1ccnc2ccc(Cl)cc12 | – |
| < 14 | 7.26 | 96 | 8 (≈ 15.2 µM) | 1 (≈ 1.9 µM) | Cn1cc(C#N)cc1-c1c2c(=O)n(CC#N)c(=O)n(CC3CC3)c2nn1Cc1ccnc2ccc(Cl)cc12 | – |
| > 100 | 7.24 | > 100 | 32 (≈ 57.8 µM) | 16 (≈ 28.9 µM) | Cn1cc(C#N)cc1-c1c2c(=O)n(CC#CCO)c(=O)n(CC3CC3)c2nn1Cc1ccnc2ccc(Cl)cc12 | – |
| 25 | 7.15 | 17 | 0.75 (≈ 1.46 µM) | 0.6 (≈ 1.17 µM) | CCn1c(=O)c2c(-c3cc(C#N)cn3C)n(Cc3ccnc4ccc(Cl)cc34)nc2n(CC2CC2)c1=O | <=2 |
| 33 | 7.15 | 76 | 1.5 (≈ 2.85 µM) | 1 (≈ 1.9 µM) | C=CCn1c(=O)c2c(-c3cc(C#N)cn3C)n(Cc3ccnc4ccc(Cl)cc34)nc2n(CC2CC2)c1=O | <=2 |
| 99 | 7.13 | > 100 | 2 (≈ 3.72 µM) | 2 (≈ 3.72 µM) | CC#CCn1c(=O)c2c(-c3cc(C#N)cn3C)n(Cc3ccnc4ccc(Cl)cc34)nc2n(CC2CC2)c1=O | <=2 |
| 30 | 7.10 | 33 | 2 (≈ 3.8 µM) | 0.13 (≈ 0.247 µM) | Cn1cc(C#N)cc1-c1c2c(=O)n(C3CC3)c(=O)n(CC3CC3)c2nn1Cc1ccnc2ccc(Cl)cc12 | – |
| > 100 | 7.06 | > 100 | 64 (≈ 121 µM) | 16 (≈ 30.2 µM) | Cn1cc(C#N)cc1-c1c2c(=O)n(CCO)c(=O)n(CC3CC3)c2nn1Cc1ccnc2ccc(Cl)cc12 | – |
| > 100 | 6.92 | > 100 | 8 (≈ 13.2 µM) | 4 (≈ 6.62 µM) | Cn1cc(C#N)cc1-c1c2c(=O)n(CC#CCn3cccn3)c(=O)n(CC3CC3)c2nn1Cc1ccnc2ccc(Cl)cc12 | – |
| 91 | 6.80 | > 100 | 2 (≈ 3.72 µM) | 8 (≈ 14.9 µM) | C#CC(C)n1c(=O)c2c(-c3cc(C#N)cn3C)n(Cc3ccnc4ccc(Cl)cc34)nc2n(CC2CC2)c1=O (configuration not stated) | <=2 |
| 41 | 6.59 | > 100 | 64 (≈ 106 µM) | 4 (≈ 6.62 µM) | Cn1cc(C#N)cc1-c1c2c(=O)n(CC#CCn3ccnc3)c(=O)n(CC3CC3)c2nn1Cc1ccnc2ccc(Cl)cc12 | – |
| > 100 | 6.33 | > 100 | 32 (≈ 55.2 µM) | 32 (≈ 55.2 µM) | Cn1cc(C#N)cc1-c1c2c(=O)n(CCn3cccn3)c(=O)n(CC3CC3)c2nn1Cc1ccnc2ccc(Cl)cc12 | – |
| > 100 | 6.17 | > 100 | 16 (≈ 27.5 µM) | 16 (≈ 27.5 µM) | Cn1cc(C#N)cc1-c1c2c(=O)n(CCn3ccnn3)c(=O)n(CC3CC3)c2nn1Cc1ccnc2ccc(Cl)cc12 | – |
| – | 6.82 | – | 2 (≈ 3.7 µM) | 2 (≈ 3.7 µM) | Cn1cc(C#N)nc1-c1c2c(=O)n(CC3CC3)c(=O)n(CC3CC3)c2nn1Cc1ccnc2ccc(Cl)cc12 | <=2 |
| < 14 | 6.60 | < 14 | 8 (≈ 15.2 µM) | 4 (≈ 7.59 µM) | Cn1cc(C#N)nc1-c1c2c(=O)n(C3CC3)c(=O)n(CC3CC3)c2nn1Cc1ccnc2ccc(Cl)cc12 | – |
| – | 6.92 | – | 4 (≈ 9.04 µM) | – | CC(C)Cn1c(=O)n(C)c(=O)c2c(-c3cncn3C)n(Cc3cccc4ccccc34)nc21 | – |
